The source made the active and inactive calls. Rule as the data show it, unless noted: active = inhibition above about 30%; inactive = the rest.
Assays:
[1] = reducers of endogenous Her2 protein level, primary screen, SKBR3 breast tumor cells, AlphaScreen, ATP viability (AID 461;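 active = Her2 level under about 52% in both replicate screens, with viability over 70% of control, limit read from the data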;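 as to Her2 level: lower value means less Her2 protein in the cells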;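 as to viability: percent of carrier control wells set as 100% viability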); settings: 18-24 h, measured here: SKBR3 viability, ATP luminescence, at 10 µM
[2] = target: Receptor tyrosine-protein kinase erbB-2 (Homo sapiens) (UniProt P04626); test: as above; settings: 18-24 h, at 10 µM, stronger effect = lower value
Chain of Receptor tyrosine-protein kinase erbB-2 (Homo sapiens) (P04626 whole entry, looked up): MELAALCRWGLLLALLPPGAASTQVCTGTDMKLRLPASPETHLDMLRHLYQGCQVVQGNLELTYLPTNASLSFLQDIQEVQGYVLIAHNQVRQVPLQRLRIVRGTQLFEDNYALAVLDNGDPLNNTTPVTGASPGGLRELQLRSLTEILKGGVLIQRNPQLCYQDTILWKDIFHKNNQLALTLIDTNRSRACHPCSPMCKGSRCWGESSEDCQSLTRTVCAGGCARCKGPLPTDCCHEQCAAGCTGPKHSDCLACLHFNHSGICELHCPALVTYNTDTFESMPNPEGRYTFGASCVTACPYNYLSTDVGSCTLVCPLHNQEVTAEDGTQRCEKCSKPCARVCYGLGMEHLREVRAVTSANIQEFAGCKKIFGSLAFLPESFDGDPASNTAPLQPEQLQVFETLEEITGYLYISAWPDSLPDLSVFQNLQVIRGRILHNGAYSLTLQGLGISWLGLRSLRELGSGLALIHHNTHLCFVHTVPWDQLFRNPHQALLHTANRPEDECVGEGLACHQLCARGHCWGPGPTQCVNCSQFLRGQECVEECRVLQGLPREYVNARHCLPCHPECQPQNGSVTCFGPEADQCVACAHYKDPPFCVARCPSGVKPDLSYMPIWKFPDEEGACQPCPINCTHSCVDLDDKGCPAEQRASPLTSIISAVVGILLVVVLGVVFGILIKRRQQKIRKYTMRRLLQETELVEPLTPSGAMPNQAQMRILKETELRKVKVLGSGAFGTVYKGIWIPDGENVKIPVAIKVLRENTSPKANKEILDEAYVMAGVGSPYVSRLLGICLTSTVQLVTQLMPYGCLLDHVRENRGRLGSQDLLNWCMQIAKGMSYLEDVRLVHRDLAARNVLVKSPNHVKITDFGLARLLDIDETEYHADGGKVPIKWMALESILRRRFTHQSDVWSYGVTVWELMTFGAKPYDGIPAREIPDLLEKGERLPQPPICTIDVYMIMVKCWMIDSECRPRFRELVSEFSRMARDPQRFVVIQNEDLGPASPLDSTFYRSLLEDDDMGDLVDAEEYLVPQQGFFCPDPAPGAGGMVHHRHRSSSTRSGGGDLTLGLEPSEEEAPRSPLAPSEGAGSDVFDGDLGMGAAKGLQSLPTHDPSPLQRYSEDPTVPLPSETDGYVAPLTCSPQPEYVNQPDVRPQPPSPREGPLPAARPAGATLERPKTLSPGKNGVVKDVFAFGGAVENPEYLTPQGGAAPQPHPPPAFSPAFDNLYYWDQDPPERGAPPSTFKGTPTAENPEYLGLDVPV

[3] = SK-BR-3 cell growth inhibitors, pilot screen, 24 h, human (AID 572;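 active = viability at or below 10% of carrier control in both of two separate runs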;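 also: compound exposure lasted between 18 and 24 h rather than exactly 24 h; 100% = carrier-treated control wells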); settings: SK-BR-3 viability, CellTiter-Glo luminescence, at 10 µM, stronger effect = lower value
[4] = HUVEC growth inhibition – cell-based, human, primary screen (AID 575;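 active = viability at or below 30% in both replicate assays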;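 also: 100% = median of untreated cell wells with 0.1% DMSO on each plate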); settings: HUVEC proliferation, CellTiter-Glo luminescence, 72 h; at 10 µM; stronger effect = lower value
Summary of the method: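 System – primary HUVEC, no more than 12 passages · Medium – Low-serum (2% FBS) EBM, supplemented · Times – 72 h exposure, 37 °C, 5% CO2, 30 min RT equilibration · Measured by – luminescent ATP assay · Read-out – % viability relative to median vehicle-well signal on each plate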

[5] = growth inhibitors of H69AR lung tumor, primary screen, human, duplicate replicates (AID 580;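 active = viability at or under a set limit in both replicates, limit being median viability minus 3 SD, cut at about 48% in these data, passing the limit was not always enough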;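 also: 100% = mean luminescence of untreated wells and 0% = no signal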); settings: H69AR lung tumor cells viability, ATP luminescence, 72 h; at 10 µM; stronger effect = lower value
[6] = reversal of MRP1-mediated doxorubicin resistance, pilot screen, H69AR cells, doxorubicin co-treatment (AID 601;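 active = viability loss from added drug above about 55%, and viability with drug at most 40%, in both replicates, limit read from the data, passing the limit was not always enough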); settings: CellTiter-Glo, 72 h, at 10 µM; for differential viability (reversal): stronger effect = higher value
[7] = 384-well plate pilot, post-Golgi transport modulator project, inhibition of yeast transport mutant growth (AID 636; in the data active = inhibition above about 31%); settings: absorbance 615 nm, about 18 h, stronger effect = higher value
[8] = growth suppression of yeast trafficking mutant, preliminary HTS, modulators of trafficking downstream of Golgi apparatus project, 1536-format plate, OD 615 nm (AID 637); settings: yeast transport mutant growth, absorbance 615 nm, 18 h; stronger effect = higher value
[9] = H69AR cells + 2 uM doxorubicin, measured here: viability with 2 uM doxorubicin, stronger effect = lower value
[10] = H69AR cells, compound alone cytotoxicity

SMILES: COC(=O)c1cc(OC)c(OC)cc1NC(=O)CC1CCCCC1
- viability [1]: 104%
- Her2 level [2]: 96.5% (inactive)
- viability [3]: 104% (inactive)
- viability [4]: 99.3% (inactive)
- viability [5]: 103% (inactive)
- differential viability (reversal) ([6]; H69AR cells + 2 uM doxorubicin): 9.91% (inactive)
- viability [6, 9]: 93.6%
- viability [6, 10]: 103%
- inhibition [7]: 0.79% (inactive)
- inhibition [8]: -2.9% (inactive)

SMILES: O=C(Cn1ncc2c(=O)oc3ccccc3c21)Nc1nc2ccccc2s1
- viability [1]: 113%
- Her2 level [2]: 102% (inactive)
- viability [3]: 113% (inactive)
- viability [4]: 97.2% (inactive)
- viability [5]: 102% (inactive)
- differential viability (reversal) ([6]; H69AR cells + 2 uM doxorubicin): 7.33% (inactive)
- viability [6, 9]: 94.9%
- viability [6, 10]: 102%
- inhibition [7]: -8.08% (inactive)
- inhibition [8]: -3.65% (inactive)

SMILES: CCCCn1c(CN(C)Cc2ccccc2)nc2c1c(=O)n(C)c(=O)n2C
- viability [1]: 83%
- Her2 level [2]: 101% (inactive)
- viability [3]: 83% (inactive)
- viability [4]: 71.1% (inactive)
- viability [5]: 71.6% (inactive)
- differential viability (reversal) ([6]; H69AR cells + 2 uM doxorubicin): -7.99% (inactive)
- viability [6, 9]: 79.6%
- viability [6, 10]: 71.6%
- inhibition [7]: -3.24% (inactive)
- inhibition [8]: -0.63% (inactive)

SMILES: OCc1nc2ccccc2n1CCCOc1ccccc1
- viability [1]: 80.5%
- Her2 level [2]: 102% (inactive)
- viability [3]: 80.5% (inactive)
- viability [4]: 90.6% (inactive)
- viability [5]: 103% (inactive)
- differential viability (reversal) ([6]; H69AR cells + 2 uM doxorubicin): 16.7% (inactive)
- viability [6, 9]: 85.9%
- viability [6, 10]: 103%
- inhibition [7]: -0.13% (inactive)
- inhibition [8]: -0.83% (inactive)

SMILES: COCCCNC(=O)CSc1nc2ccc(N3CCOCC3)cc2c(=O)n1CCc1ccccc1
- viability [1]: 104%
- Her2 level [2]: 87% (inactive)
- viability [3]: 104% (inactive)
- viability [4]: 70.3% (inactive)
- viability [5]: 94.9% (inactive)
- differential viability (reversal) ([6]; H69AR cells + 2 uM doxorubicin): -5.04% (inactive)
- viability [6, 9]: 99.9%
- viability [6, 10]: 94.9%
- inhibition [7]: -2.73% (inactive)
- inhibition [8]: -0.48% (inactive)

SMILES: Cn1c(=O)[nH]c(=O)c2c1nc(NCCCn1ccnc1)n2Cc1ccccc1
- viability [1]: 89%
- Her2 level [2]: 108% (inactive)
- viability [3]: 89% (inactive)
- viability [4]: 97.9% (inactive)
- viability [5]: 95.8% (inactive)
- differential viability (reversal) ([6]; H69AR cells + 2 uM doxorubicin): 4.16% (inactive)
- viability [6, 9]: 91.7%
- viability [6, 10]: 95.8%
- inhibition [7]: -1.47% (inactive)
- inhibition [8]: -3.44% (inactive)

SMILES: CCOC(=O)c1ccc(Oc2nc(NC)nc(OC)n2)cc1
- viability [1]: 100%
- Her2 level [2]: 108% (inactive)
- viability [3]: 100% (inactive)
- viability [4]: 103% (inactive)
- viability [5]: 104% (inactive)
- differential viability (reversal) ([6]; H69AR cells + 2 uM doxorubicin): 5.53% (inactive)
- viability [6, 9]: 98.8%
- viability [6, 10]: 104%
- inhibition [7]: -1.35% (inactive)
- inhibition [8]: -6.67% (inactive)

SMILES: CCOc1ccccc1N(C(=O)c1ccco1)C(C(=O)NC1CCCC1)c1cccnc1 (stereo not given)
- viability [1]: 84%
- Her2 level [2]: 104% (inactive)
- viability [3]: 84% (inactive)
- viability [4]: 101% (inactive)
- viability [5]: 90.5% (inactive)
- differential viability (reversal) ([6]; H69AR cells + 2 uM doxorubicin): -6.1% (inactive)
- viability [6, 9]: 96.6%
- viability [6, 10]: 90.5%
- inhibition [7]: -1.78% (inactive)
- inhibition [8]: -2.54% (inactive)

SMILES: CCc1cc2c(=O)c(-c3cscn3)coc2cc1O
- viability [1]: 108%
- Her2 level [2]: 96% (inactive)
- viability [3]: 108% (inactive)
- viability [4]: 63.5% (inactive)
- viability [5]: 88.8% (inactive)
- differential viability (reversal) ([6]; H69AR cells + 2 uM doxorubicin): -13% (inactive)
- viability [6, 9]: 102%
- viability [6, 10]: 88.8%
- inhibition [7]: -1.32% (inactive)
- inhibition [8]: 2.95% (inactive)

SMILES: O=C(NCc1ccc(Cl)cc1)c1ccc(COCC(F)(F)F)o1
- viability [1]: 100%
- Her2 level [2]: 91% (inactive)
- viability [3]: 100% (inactive)
- viability [4]: 88.5% (inactive)
- viability [5]: 101% (inactive)
- differential viability (reversal) ([6]; H69AR cells + 2 uM doxorubicin): 20.9% (inactive)
- viability [6, 9]: 79.7%
- viability [6, 10]: 101%
- inhibition [7]: -1.45% (inactive)
- inhibition [8]: -5.27% (inactive)

SMILES: Cc1cccc2cc(C#N)c(NCCNC(=O)NC3CCCCC3)nc12
- viability [1]: 97.5%
- Her2 level [2]: 84.5% (inactive)
- viability [3]: 97.5% (inactive)
- viability [4]: 48.3% (inactive)
- viability [5]: 75.1% (inactive)
- differential viability (reversal) ([6]; H69AR cells + 2 uM doxorubicin): -7.59% (inactive)
- viability [6, 9]: 82.7%
- viability [6, 10]: 75.1%
- inhibition [7]: -2.37% (inactive)
- inhibition [8]: -3.45% (inactive)

SMILES: Cc1ccc2c(c1)CCCN2C(=O)C1CCCO1 (stereo not given)
- viability [1]: 101%
- Her2 level [2]: 100% (inactive)
- viability [3]: 101% (inactive)
- viability [4]: 99.3% (inactive)
- viability [5]: 108% (inactive)
- differential viability (reversal) ([6]; H69AR cells + 2 uM doxorubicin): 14.6% (inactive)
- viability [6, 9]: 93.3%
- viability [6, 10]: 108%
- inhibition [7]: -1.97% (inactive)
- inhibition [8]: -6.83% (inactive)

SMILES: Cc1ccc(S(=O)(=O)N2CCCC(c3nnc4n3-c3ccccc3SC4)C2)cc1 (stereo not given)
- viability [1]: 78%
- Her2 level [2]: 71.5% (inactive)
- viability [3]: 78% (inactive)
- viability [4]: 87.2% (inactive)
- viability [5]: 76.5% (inactive)
- differential viability (reversal) ([6]; H69AR cells + 2 uM doxorubicin): 4.54% (inactive)
- viability [6, 9]: 72%
- viability [6, 10]: 76.5%
- inhibition [7]: -8.67% (inactive)
- inhibition [8]: 4.92% (inactive)

SMILES: Cn1cccc1-c1nc2ccc(NC(=O)c3ccco3)cc2[nH]1
- viability [1]: 114%
- Her2 level [2]: 93% (inactive)
- viability [3]: 114% (inactive)
- viability [4]: 120% (inactive)
- viability [5]: 77% (inactive)
- differential viability (reversal) ([6]; H69AR cells + 2 uM doxorubicin): -4.33% (inactive)
- viability [6, 9]: 81.4%
- viability [6, 10]: 77%
- inhibition [7]: -2.76% (inactive)
- inhibition [8]: -3.65% (inactive)

SMILES: CCCC(=O)Nc1ccc(NC(=O)c2ccccc2OC)cn1
- viability [1]: 94.5%
- Her2 level [2]: 101% (inactive)
- viability [3]: 94.5% (inactive)
- viability [4]: 100% (inactive)
- viability [5]: 92.9% (inactive)
- differential viability (reversal) ([6]; H69AR cells + 2 uM doxorubicin): 5.96% (inactive)
- viability [6, 9]: 86.9%
- viability [6, 10]: 92.9%
- inhibition [7]: -1.17% (inactive)
- inhibition [8]: -4.43% (inactive)

SMILES: COc1ccccc1C(=O)Nc1ccc(N2CCN(Cc3ccccc3)CC2)cc1
- viability [1]: 81.5%
- Her2 level [2]: 75.5% (inactive)
- viability [3]: 81.5% (inactive)
- viability [4]: 66.8% (inactive)
- viability [5]: 89.6% (inactive)
- differential viability (reversal) ([6]; H69AR cells + 2 uM doxorubicin): 2.1% (inactive)
- viability [6, 9]: 87.5%
- viability [6, 10]: 89.6%
- inhibition [7]: -5.2% (inactive)
- inhibition [8]: 1.97% (inactive)
